# Bioassay records as filed in PubChem BioAssay.
# The full list was thinned out, with hits kept by preference.
# INS promoter act: TRM-6 insulin promoter activation; TRM-6 cells (human fetal islet line), insulin promoter eGFP reporter, imaging; plate-scaled: unstimulated 0, stimulated control 100; activation, % at 2 µM; 130,000 compounds, 0.81% hits; AID 1296;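 active means activation at 2 µM above a set limit, confirmed on inspection of the cell images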;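 further: share of cells whose green reporter signal exceeds an intensity cutoff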
#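 Test system: TRM-6 insulin promoter–eGFP reporter cells / Quantity: 1,000 cells per well / Reagent: tamoxifen inducer, 0.75 µM, in seeding medium / Compound dosing: 2 µM final, single concentration / Schedule: overnight tamoxifen, then two-day compound incubation at 37 °C / Measured by: automated fluorescence imaging of paraformaldehyde-fixed, Hoechst-counterstained cells, green channel / Read-out: percent activation from GFP-positive cell fraction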
# * marks the source's active call; other numbers are inactive results; + = active, no number; [ ] = remark or other dose.
SMILES,INS promoter act
CCOC(=O)c1cnc(SCc2ccccc2)nc1N,106
CC(=O)c1cn(CCC(C)C)c(=O)[nH]c1=O,8
O=C(Cn1cccc1C(=O)c1ccccc1)NCc1cccc(Cl)c1,387*
c1cnc(N2CCN(Cc3ccc4c(c3)OCO4)CC2)nc1,314*
CSc1ccc(S(=O)(=O)Nc2c(C)cccc2C)cc1,-91
CC1OC(Oc2ccc3ccc(=O)oc3c2-c2c(O)ccc3cc(Oc4ccc5ccc(=O)oc5c4)c(=O)oc23)C(O)C(O)C1O (stereo not given),0
Cc1ccnc2ccc(SC(F)(F)F)cc12,417*
CCOc1cc(NC(=S)NCCc2ccccc2)c(OCC)cc1NC(C)=O,0
Cc1ccccc1Cn1nc(C)c(NC(=O)C2c3ccccc3Oc3ccccc32)c1C,4
Cc1ccccc1N1C(S)=C(C#N)C(=O)NC12CCCCC2,-3
CN(CC(=O)NCc1ccccn1)S(=O)(=O)c1ccc2ccccc2c1,0
CCC(C)(C)n1nnnc1C(c1ccc(C)cc1)N1CCN(Cc2ccc3c(c2)OCO3)CC1 (stereo not given),-3
O=C(CCCn1c(=O)[nH]c2cc(Cl)ccc2c1=O)NCCCN1CCN(c2ccc(F)cc2)CC1,267*
O=C(c1ccco1)N1CCN(c2ccc([N+](=O)[O-])c(N3CCOCC3)c2)CC1,-7
CC(C(=O)Nc1cccc(Br)c1)c1ccc([N+](=O)[O-])cc1 (stereo not given),-7
Cc1ccc(OCc2nnc(SCC(=O)c3cccc([N+](=O)[O-])c3)n2C)cc1,4
O=C(CSc1nnc(-c2ccco2)o1)c1ccccc1Cl,0
Cc1nn(CC(O)Cn2cnc3c2c(=O)n(C)c(=O)n3C)c(C)c1Br (stereo not given),-24
CC(=O)N(c1ccc2oc(=O)sc2c1)S(=O)(=O)c1cccs1,0
CC(C)CN1C(=S)SC(C)(C)C1n1oc(=O)n(-c2ccc(Cl)cc2)c1=O (stereo not given),8
O=C(CSc1nncs1)Nc1ccc2c(c1)OCO2,8
CC(C)C(=O)NC(=S)Nc1ccc(S(=O)(=O)N(C)Cc2ccccc2)cc1,0
CCOC(=O)C1=C(C)NC(=O)NC1c1ccc(-c2ccccc2F)o1 (stereo not given),0
N/C(=N\OC(=O)c1ccc(Br)cc1)c1ccccc1,-3
CCOC(=O)CNC(=S)N(Cc1ccccc1)Cc1cccnc1,7
SMILES,INS promoter act
COc1cccc(NC(=S)N(CCc2c(C)[nH]c3ccc(C)cc23)Cc2cccs2)c1,-5
Cc1nc2ccccn2c1C(=O)NCC(C)C,0
COC(=O)c1sccc1-c1ccc(C(=O)Nc2cccc(Cl)c2)o1,80*
COc1cccc(NC(=S)N(CCCN2CCOCC2)C(C)c2cc3cccc(OC)c3o2)c1 (stereo not given),259*
Cc1cccc(N(CC(=O)NCCC2=CCCCC2)S(C)(=O)=O)c1C,-3
CCCC(=O)NC(c1ccco1)c1c(O)ccc2ccccc12 (stereo not given),133*
O=C(O)c1ccccc1Sc1c([N+](=O)[O-])cc(C(F)(F)F)cc1[N+](=O)[O-],-73
O=C(CN1CCc2ccccc2C1)Nc1ccc(F)cc1F,-6
COc1ccc(C(C)NC(=O)Cc2ccc(Br)cc2)cc1 (stereo not given),4
CCCCN(C)C1=CC2=CC(=C(C#N)C#N)CCC2CC1 (stereo not given),245*[fluoresces]
Cc1ccc2nc(-c3ccc(NC(=O)C4CCCO4)cc3)[nH]c2c1 (stereo not given),-3
Nn1c(SCc2nc3ccccn3c2Br)nnc1-c1cccnc1,-3
CN(Cc1cn(-c2ccccc2)nc1-c1cc2ccccc2o1)C(=O)CCC(=O)O,108
COc1ccccc1N1CCN(c2nc3c(C)cccn3c(=O)c2C=O)CC1,2
CCn1c(SC/C=C/c2ccccc2)nnc1-c1cccs1,191
COCc1cc(C)nc(SCC[N+](C)(C)CC(=O)Nc2ccccc2)c1C#N,8
COc1ccc(OCC(=O)NCCc2c[nH]c3ccccc23)cc1,7
Cc1nn(Cc2ccc(Cl)cc2)c(C)c1NC(=O)CCCn1nc([N+](=O)[O-])c(Cl)c1C,-7
Cc1cnc(C)c(N(C)NC(=S)Nc2ccccc2)n1,485*
Cc1ccccc1N1CCN(C(=O)c2ccccc2NC(=O)C2CC=CCC2C(=O)O)CC1 (stereo not given),-3
COC(=O)c1sccc1NC(=O)c1ccco1,169
O=C(Cn1cccc1C(=O)c1ccccc1)NCc1ccc(Cl)cc1,7
CN(Cc1cn(C)c2ccccc12)C(=S)Nc1cc(F)cc(F)c1,-8
CCOc1cc(S(=O)(=O)NCc2ccc3c(c2)OCO3)c(C)cc1C,141*
CCc1cc2c(-n3nc(C)cc3C)ncnc2s1,343
SMILES,INS promoter act
CCOC(=O)C1CCCN(S(=O)(=O)c2ccc(C)cc2)C1 (stereo not given),0
C=CCn1c(Cc2cccs2)nnc1SC/C=C/c1ccccc1,81*
O=C(CN1C(=O)c2ccccc2C1=O)Nc1ccccc1C(=O)N1CCCC1,127
CCc1cccc(C)c1NC(=O)C1CN(S(=O)(=O)c2ccccc2)CCN1S(=O)(=O)c1ccccc1 (stereo not given),8
CCN(CC)c1ccc(C2NC(=O)NC(C)=C2C(=O)Nc2ccccc2)cc1 (stereo not given),109
CCCc1cc(=O)[nH]c(SCC(=O)N2CCN(S(=O)(=O)c3ccc(Cl)cc3)CC2)n1,-6
COc1ccc2nc(NC(=O)CN(C)S(=O)(=O)c3cccs3)sc2c1,5
COC(=O)c1cccc(NC(=O)/C=C/c2ccc([N+](=O)[O-])cc2)c1,0
O=C(OCCN1C(=O)c2cccc3c(N4CCOCC4)ccc(c23)C1=O)c1cc(Cl)cc(Cl)c1,204*
CC(C)NC(=O)c1cc2cc(Br)ccc2oc1=O,129*
CCCCN(CCCC)NC(=O)c1ccccc1,-7
Cc1cc2cc3c(cc2nc1SCC(=O)Nc1ccccc1)CCC3,7
C#CCN1C(=O)S/C(=C/C=C/c2ccc(N(C)C)cc2)C1=O,270*
CCN1/C(=C/C=C/C=C/c2sc3ccccc3[n+]2CC)Sc2ccccc21,354*
CCOc1ccc2c(c1)-c1c(ssc1=S)C(C)(C)N2C(=O)c1ccco1,-7
Cn1cccc1/C=C(/C#N)c1ccc(F)cc1,438*
COC(=O)c1c(NC(=O)COC(=O)CCc2ccc(S(=O)(=O)N3CCOCC3)cc2)sc2c1CCC2,6
COc1ccc(NC2=CC(=O)N(C)C2=O)cc1,0
COc1ccc(N2CCN(S(=O)(=O)c3ccc(Cl)s3)CC2)cc1,2
CN(CC(=O)Nc1ccncc1)S(=O)(=O)c1ccc(Cl)cc1,-3
COc1cc(C(=O)NC2CCN(Cc3nnnn3Cc3ccc(F)cc3)CC2)cc(OC)c1OC,515*
Cc1ccc(NC(=O)NNC(=O)c2cccs2)cc1,-3
O=C(O)CCc1ccc(-c2cccs2)n1CC(=O)Nc1ccccc1C(F)(F)F,0
COc1ccc(-n2c(SCc3ccccn3)nc3c(c2=O)SCC3)cc1OC,6
CCOc1cc(CNCCCN2CCOCC2)ccc1OCC(=O)NC(C)(C)C,-6
SMILES,INS promoter act
O=C(Nc1ccc2c(c1)OCO2)OCc1ccccc1,-100
COC(=O)c1cc(COC(=O)c2nc3nccc(C)n3n2)oc1C,0
CCCC(C)C(=O)NCc1ccc2c(c1)OCO2 (stereo not given),3
CCn1cc([N+](=O)[O-])c(C(=O)Nc2nc3ccc(OC)cc3s2)n1,0
O=C(CSc1nc2ccccc2s1)Nc1nccs1,-3
Cc1c(NC(=O)CCCCCN2C(=O)c3ccccc3C2=O)c(=O)n(-c2ccccc2)n1C,-7
